Rows were chosen to be rich in hits. Some 1.8% of all compounds tested hit in one or more screens of this group.
Cneo AK release: Cryptococcus neoformans cell lysis inducers, primary screen, AK release luminescence, single concentration. C. neoformans lysis, adenylate kinase release luminescence, 4 h; normalised: neutral wells 0, clomiphene wells 100. lysis activity, % at 15 µM. 0.2% of 360,000 active. AID 651654, 2012;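 active means mean lysis activity across replicates of at least 80%, whatever share of replicates individually reach that level; inactive means mean lysis activity below 80%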
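read-out = cell lysis signal | test system = log-phase Cryptococcus neoformans yeast cells | input = cells at 5 × 10^6 per mL | medium = fresh YPD growth medium | signal = luminescent adenylate kinase detection reagent | timing = 4 h at 37 °C static, read 1 h later | dosing = single dose | controls = Clomiphene as positive lysis control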
Mot1-301 SUMO: yeast Mot1-301 growth rescue at high temperature, primary screen, SUMOylation pathway inhibitor project, S. cerevisiae, ATP luminescence, 38.5C. S. cerevisiae Mot1-301 growth rescue; percent above DMSO median, 100 means doubled. growth rescue, % at 18.8 µM. 1% of 320,000 active;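 active means every valid replicate shows activation above 250% relative to neutral control wells; inactive means the rest, any valid replicate at or below 250%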
Efflux pump inh: inhibitors of Candida efflux pumps in yeast, primary screen, S. cerevisiae, Nile Red, multiplex. S. cerevisiae Candida pump triplex. inhibition, % at 10 µM. 0.44% of 330,000 active;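 active means plate passing quality check with inhibition over a set limit, or well fluorescence over plate mean plus 4 SD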;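 further: Nile Red retained in pooled yeast measured as flow cytometry median fluorescence; higher means more Nile Red kept so more efflux inhibition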
C2C12 statin: suppressors of statin myotoxicity in C2C12 myotubes, primary screen, cell-based, single point, plate reader | C2C12 myotubes + simvastatin, ATP luminescence, 48 h; scaled: DMSO 0, geranylgeraniol control 100 | rescue of ATP level, % at 7.49 µM | 0.78% of 330,000 active | AID 602340, 2012;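 active means mean ATP rescue above about 67%, or every replicate alone reaching that limit, limit read from the data, passing the limit was not always enough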;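 further: myotubes were challenged with 10 µM simvastatin during compound exposure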
Hits are given with their value.

For CCOC(=O)CNC(=S)SC the results were Cneo AK release inactive, Mot1-301 SUMO inactive, Efflux pump inh inactive and C2C12 statin inactive.
For C[C@H](CO)N1C[C@H](C)[C@@H](CN(C)Cc2ccc(-c3ccccc3)cc2)Oc2ccc(NC(=O)CCCCCC(=O)Nc3ccccc3N)cc2CC1=O the results were Cneo AK release inactive and C2C12 statin 88.
CC(C(=O)NC1=NCCS1)N1C(=O)C2CC=CCC2C1=O (stereo not given) was read as Cneo AK release inactive, Mot1-301 SUMO inactive, Efflux pump inh inactive and C2C12 statin inactive.
Screening CC(C)n1cc(/C=C2/NC(=O)N(c3cccc(Cl)c3)C2=O)c2ccccc21 returned Cneo AK release inactive, Mot1-301 SUMO inactive, Efflux pump inh inactive and C2C12 statin inactive.
NCC(=O)NCC(=O)OCc1ccccc1 was read as Mot1-301 SUMO inactive and Efflux pump inh inactive.
CC(Sc1ccc(Br)cc1)C(N)=O (stereo not given) was read as Cneo AK release inactive, Mot1-301 SUMO inactive, Efflux pump inh inactive and C2C12 statin inactive.
Screening Cc1ccc(OCC(=O)N2CCC3(CC2)CC(=O)c2ccccc2O3)cc1 returned Cneo AK release inactive, Mot1-301 SUMO inactive, Efflux pump inh inactive and C2C12 statin inactive.
`Cc1cc(=O)[nH]c(SCC2(O)C3CC4CC(C3)CC2C4)n1` (stereo not given) gave Cneo AK release inactive, Mot1-301 SUMO inactive, Efflux pump inh inactive and C2C12 statin 113.
CCCc1cc(Nc2c(C)n(C)n(-c3ccccc3)c2=O)n2c(nc3ccccc32)c1C#N was read as Cneo AK release inactive, Mot1-301 SUMO inactive, Efflux pump inh inactive and C2C12 statin 104.
For CC(=O)NC[C@H]1[C@@H](c2ccc(C3=CCCC3)cc2)[C@@H](CO)N1C(=O)NC(C)C the results were Cneo AK release 120 and C2C12 statin inactive.
For O=C(Nc1cc([N+](=O)[O-])ccc1F)c1ccc2c(c1)OCCO2 the results were Mot1-301 SUMO inactive and Efflux pump inh inactive.
Screening O=C(CCCN1C(=O)c2ccccc2C1=O)OC1CSCC1NC(=O)c1ccccc1 (stereo not given) returned Cneo AK release inactive, Mot1-301 SUMO 299, Efflux pump inh inactive and C2C12 statin inactive.
For CCc1ccc(NC(=O)C2CCCCC2C(=O)O)cc1 (stereo not given) the results were Mot1-301 SUMO inactive and Efflux pump inh inactive.
Screening Cc1c(C)c2ccc(OCC(=O)N(C)C)c(C)c2oc1=O returned Cneo AK release inactive, Mot1-301 SUMO inactive, Efflux pump inh inactive and C2C12 statin 98.
For Cc1cccc(CN2C(=O)/C(=C\c3ccc(C(=O)NCCCN4CCN(C)CC4)cc3)Oc3ccccc32)c1 the results were Cneo AK release inactive, Mot1-301 SUMO inactive, Efflux pump inh inactive and C2C12 statin inactive.
For O=C(C[C@@H]1CC[C@H]2[C@@H](COC[C@H](O)CN2Cc2cccc(C(F)(F)F)c2)O1)NCc1ccccc1 the results were Cneo AK release 99.7 and C2C12 statin inactive.
`CC(CCc1ccccc1)NC(=O)/C=C/c1ccc(Cl)cc1` (stereo not given) gave Cneo AK release inactive, Mot1-301 SUMO inactive and Efflux pump inh inactive.
For CCCn1c(=S)[nH]c2cc(Cl)ccc21 the results were Cneo AK release 151, Mot1-301 SUMO inactive, Efflux pump inh inactive and C2C12 statin inactive.
Screening COc1cc2c(cc1OC)C(C)N(C(=O)C1COc3ccccc3O1)CC2 (stereo not given) returned Cneo AK release inactive, Mot1-301 SUMO 755, Efflux pump inh inactive and C2C12 statin inactive.
`C[C@H](CO)N1C[C@H](C)[C@@H](CN(C)C(=O)NC2CCCC2)OCc2cn(nn2)CCCC1=O` gave Cneo AK release inactive and C2C12 statin inactive.
Screening C=CCN1C(=O)/C(=C2/Sc3ccc(OC)cc3N2C)SC1=NCc1ccccc1 returned Cneo AK release inactive, Mot1-301 SUMO inactive, Efflux pump inh inactive and C2C12 statin inactive.
CCOC(=O)c1c(NC(=O)Cc2cccs2)sc(C(=O)NC2CCCC2)c1C was read as Cneo AK release inactive, Mot1-301 SUMO inactive, Efflux pump inh inactive and C2C12 statin inactive.
CCOC(=O)c1ccccc1NC(=O)C1CC(=O)N(C(C)(C)C)C1 (stereo not given) was read as Cneo AK release inactive, Mot1-301 SUMO inactive, Efflux pump inh inactive and C2C12 statin inactive.
Screening CC12CN3CC(C)(CN(C1)C3c1ccc3c(c1)OCO3)C2O (stereo not given) returned Cneo AK release inactive, Mot1-301 SUMO active and Efflux pump inh inactive.
Screening COc1ccc(S(=O)(=O)N2CCOCC2)cc1NC(=O)CSc1ncccn1 returned Cneo AK release inactive, Mot1-301 SUMO inactive, Efflux pump inh inactive and C2C12 statin 110.
`COc1ccc(NC(=O)C2c3cc(OC)c(OC)cc3C(=O)N(C)C2c2cccnc2)cc1OC` (stereo not given) gave Cneo AK release inactive, Mot1-301 SUMO inactive, Efflux pump inh inactive and C2C12 statin inactive.
For Cc1c(OC(C)C(=O)NCc2ccncc2)ccc2c3c(c(=O)oc12)CCC3 (stereo not given) the results were Cneo AK release inactive, Mot1-301 SUMO inactive, Efflux pump inh inactive and C2C12 statin inactive.
For Cc1cc(C(F)(F)F)c2sc(N)nc2n1 the results were Cneo AK release inactive, Mot1-301 SUMO inactive, Efflux pump inh inactive and C2C12 statin 85.
O=c1[nH]nnc2c1sc1nc(N3CCOCC3)c3c(c12)CCCC3 was read as Cneo AK release inactive, Mot1-301 SUMO inactive and Efflux pump inh inactive.
Screening CCc1nc(N2CCCCC2C)c2oc3ccccc3c2n1 (stereo not given) returned Cneo AK release 86, Mot1-301 SUMO inactive, Efflux pump inh inactive and C2C12 statin inactive.
Screening CCOC(=O)C1=C(C)OC(N)=C(C#N)C1c1ccc(C)s1 (stereo not given) returned Mot1-301 SUMO 515 and Efflux pump inh inactive.
`COc1ccc(S(=O)(=O)N(C)C[C@H]2Oc3c(NC(=O)Nc4ccccc4)cccc3C(=O)N([C@H](C)CO)C[C@H]2C)cc1` gave C2C12 statin 78.
Screening CC(C)c1ccc(N(CC(=O)NCCc2ccccc2)C(=O)c2csnn2)cc1 returned Cneo AK release inactive, Mot1-301 SUMO inactive, Efflux pump inh inactive and C2C12 statin 81.
O=C(COC(=O)C1(c2ccccc2F)CCCC1)NC1CCS(=O)(=O)C1 (stereo not given) was read as Cneo AK release inactive, Mot1-301 SUMO 298, Efflux pump inh inactive and C2C12 statin inactive.
C[C@@H]1CN([C@@H](C)CO)C(=O)Cc2cc(NC(=O)Cc3cn(C)c4ccccc34)ccc2O[C@@H]1CN(C)Cc1ccc(C(F)(F)F)cc1 was read as Cneo AK release inactive and C2C12 statin inactive.
COc1ccc(/C=C2/N=C(c3cccs3)OC2=O)cc1OC(C)C was read as Mot1-301 SUMO 891.9 and Efflux pump inh inactive.

Screens from PubChem BioAssay.
